Measured values published in ChEMBL document CHEMBL3525963, “Tissue distribution and elimination of [14C]apixaban in rats” (Drug Metab Dispos, 2011).

Key:
Parameters in all cases: dose 5 mg/kg, dosed compound name [14C]-apixaban, route oral
Settings in all cases: in vivo
[1] = test system: Rattus norvegicus; assay: Biodistribution in pregnant Sprague-Dawley rat amnion at 5 mg/kg, po administered as single dose measured after 24 hrs; type: ADME, organism-based
[2] = test system: Rattus norvegicus; assay: Biodistribution in pregnant Sprague-Dawley rat bone marrow at 5 mg/kg, po administered as single dose measured after 0.5 hrs; type: ADME, organism-based
[3] = test system: Pancreas; assay: Biodistribution in pregnant Sprague-Dawley rat pancreas at 5 mg/kg, po administered as single dose measured after 4 hrs; type: ADME, organism-based
[4] = test system: Brain; assay: Biodistribution in female Sprague-Dawley rat brain at 5 mg/kg, po administered as single dose measured after 8 hrs; type: ADME, organism-based
Outline: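 [14C]Apixaban (1.0 mg/mL, 20 μCi/mL in 0.5% Tween 80 in Labrafil) given as a single oral gavage of 5 mg/kg (100 μCi/kg) to fasted female SD rats, one rat per time point. Carcasses were frozen in hexane/dry ice and cut into 40 µm sagittal sections for QWBA against [14C]glucose standards. Brain radioactivity is reported as µg eq/g, with LLOQ 0.037 µg eq/g.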

[5] = test system: Liver; assay: Biodistribution in female Sprague-Dawley rat liver at 5 mg/kg, po administered as single dose measured after 72 hrs; type: ADME, organism-based
Outline: (§1)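 Quantitative whole-body autoradiography was run after a single 5 mg/kg (100 μCi/kg) oral gavage to fasted female or pregnant SD rats, one rat per time point. Carcasses were frozen in hexane/dry ice, and 40 µm sagittal sections were dried at −20°C for at least 48 h. Sections were exposed to a phosphor plate alongside [14C]glucose standards (0.001–6.5 µCi/g). Results are µg eq/g, with LLOQ 0.037 µg eq/g.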

[6] = test system: Heart; assay: Biodistribution in male Sprague-Dawley rat heart at 5 mg/kg, po administered as single dose measured after 72 hrs; type: ADME, organism-based
Outline: (§2)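 Fasted male SD rats (225-252 g) each received one oral gavage dose of [14C]apixaban, 5 mg/kg (100 μCi/kg), in 0.5% Tween 80/Labrafil vehicle. One rat was killed per time point, from 0.5 to 168 h. Frozen carcasses were cut into 40 µm sagittal whole-body sections and read by QWBA phosphor imaging against [14C]glucose calibrants. Results are in µg apixaban eq/g; BLQ <0.037 µg eq/g.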

[7] = test system: Heart; assay: Biodistribution in pregnant Sprague-Dawley rat heart at 5 mg/kg, po administered as single dose measured after 1 hr; type: ADME, organism-based
[8] = test system: Lung; assay: Biodistribution in female Sprague-Dawley rat lung at 5 mg/kg, po administered as single dose measured after 24 hrs; type: ADME, organism-based; outline: as §1
[9] = test system: Pancreas; assay: Biodistribution in male Sprague-Dawley rat pancreas at 5 mg/kg, po administered as single dose measured after 4 hrs; type: ADME, organism-based
Outline: (§3)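 [14C]apixaban (1.0 mg/mL, 20 μCi/mL) in 0.5% Tween 80 in Labrafil, given by oral gavage at 100 μCi/kg to male rats (225-252 g) fasted overnight through 4 h post-dose. One rat per time point. Carcasses frozen in hexane/dry ice and cut into 40 µm sagittal sections. QWBA read on phosphor plates against [14C]glucose standards, reported as µg eq/g. LLOQ 0.037 µg eq/g.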

[10] = Cmax in lactating Sprague-Dawley rat milk at 5 mg/kg, po administered as single dose; type: ADME, organism-based
Outline: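 Lactating SD rats received a single oral gavage of 5 mg/kg (108 μCi/kg) in 0.5% Tween 80/Labrafil. Three rats were sampled per time point at 0.5-24 h. Oxytocin was given sc 15 min before milking under anesthesia. Milk, blood and plasma were counted in duplicate by liquid scintillation for 10 min and expressed as apixaban equivalents.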

[11] = test system: Blood; assay: Biodistribution in male Sprague-Dawley rat blood at 5 mg/kg, po administered as single dose measured after 24 hrs; type: ADME, organism-based; outline: as §2
[12] = test system: Rattus norvegicus; assay: Biodistribution in male Sprague-Dawley rat brown fat at 5 mg/kg, po administered as single dose measured after 8 hrs; type: ADME, organism-based, Brown adipose tissue
Outline: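 Fasted male rats, 225-252 g, received [14C]apixaban by single oral gavage at 100 μCi/kg in 0.5% Tween 80/Labrafil. One rat was killed per time point and the carcass frozen. Tissue radioactivity was quantified by QWBA (40 µm sagittal sections, phosphor plate, [14C]glucose calibration) as µg eq apixaban/g, with LLOQ 0.037 μg eq/g.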

[13] = test system: Muscle tissue; assay: Biodistribution in male Sprague-Dawley rat muscle at 5 mg/kg, po administered as single dose measured after 0.5 hrs; type: ADME, organism-based; outline: as §3
[14] = test system: Rattus norvegicus; assay: Biodistribution in female Sprague-Dawley rat salivary gland at 5 mg/kg, po administered as single dose measured after 0.5 hrs; type: ADME, organism-based
Outline: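 [14C]apixaban (20 μCi/mL in dosing solution) in 0.5% Tween 80 in Labrafil given by oral gavage to fasted female rats, 206-213 g, at 100 μCi/kg. One rat per time point was euthanized and snap-frozen. Sagittal 40 µm whole-body sections were read by QWBA phosphor imaging against [14C]glucose standards. Results are in µg eq apixaban/g, with LLOQ 0.037 μg eq/g.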

[15] = test system: Harderian gland; assay: Biodistribution in pregnant Sprague-Dawley rat harderian gland at 5 mg/kg, po administered as single dose measured after 8 hrs; type: ADME, organism-based
[16] = test system: Muscle tissue; assay: Biodistribution in pregnant Sprague-Dawley rat muscle at 5 mg/kg, po administered as single dose measured after 0.5 hrs; type: ADME, organism-based
[17] = test system: Rattus norvegicus; assay: Biodistribution in male Sprague-Dawley rat brown fat at 5 mg/kg, po administered as single dose measured after 24 hrs; type: ADME, organism-based, Brown adipose tissue; outline: as §2
[18] = test system: Thymus; assay: Biodistribution in male Sprague-Dawley rat thymus at 5 mg/kg, po administered as single dose measured after 24 hrs; type: ADME, organism-based; outline: as §2
[19] = test system: Rattus norvegicus; assay: Biodistribution in pregnant Sprague-Dawley rat salivary gland at 5 mg/kg, po administered as single dose measured after 0.5 hrs; type: ADME, organism-based
[20] = test system: Liver; assay: Biodistribution in male Sprague-Dawley rat liver at 5 mg/kg, po administered as single dose measured after 0.5 hrs; type: ADME, organism-based; outline: as §3
[21] = test system: Thymus; assay: Biodistribution in female Sprague-Dawley rat thymus at 5 mg/kg, po administered as single dose measured after 8 hrs; type: ADME, organism-based; outline: as §1
[22] = test system: Blood; assay: Cmax in pregnant Sprague-Dawley rat blood at 5 mg/kg, po administered as single dose; type: ADME, organism-based
Outline: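 Fasted male, female or pregnant SD rats received a single oral gavage of 5 mg/kg (100 μCi/kg) in 0.5% Tween 80/Labrafil. One rat was killed per time point, up to 168 h (48 h for pregnant). Blood was collected into K3EDTA. Blood radioactivity came from autoradiogram or LSC data, and Cmax was taken from the concentration-time profile.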

[23] = test system: Thymus; assay: Biodistribution in male Sprague-Dawley rat thymus at 5 mg/kg, po administered as single dose measured after 4 hrs; type: ADME, organism-based
[24] = test system: Rattus norvegicus; assay: Biodistribution in pregnant Sprague-Dawley rat placenta at 5 mg/kg, po administered as single dose measured after 48 hrs; type: ADME, organism-based
Outline: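 Pregnant SD rats (270-319 g) were fasted overnight and given one oral gavage of 5 mg/kg (100 μCi/kg) in 0.5% Tween 80 in Labrafil. One rat was euthanized per time point (0.5, 1, 4, 8, 24, 48 h) and the carcass frozen. 40 µm sagittal sections were phosphor-imaged against [14C]glucose standards and results reported as µg eq/g; LLOQ 0.037 µg eq/g.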

[25] = test system: Lung; assay: Biodistribution in pregnant Sprague-Dawley rat lung at 5 mg/kg, po administered as single dose measured after 8 hrs; type: ADME, organism-based
[26] = test system: Rattus norvegicus; assay: Biodistribution in male Sprague-Dawley rat salivary gland at 5 mg/kg, po administered as single dose measured after 24 hrs; type: ADME, organism-based

COc1ccc(-n2nc(C(N)=O)c3c2C(=O)N(c2ccc(N4CCCC[14C]4=O)cc2)CC3)cc1
Radiolabel recovery [1]: 3.52 ugequiv/g
Radiolabel recovery [2]: 0.5 ugequiv/g
Radiolabel recovery [3]: 0.99 ugequiv/g
Radiolabel recovery [4]: < 0.037 ugequiv/g
Radiolabel recovery [5]: Not detected assumed BLQ
Radiolabel recovery [6]: Not detected assumed BLQ
Radiolabel recovery [7]: 0.93 ugequiv/g
Radiolabel recovery [8]: Not sampled as not visualised in autoradiograph
Radiolabel recovery [9]: 0.55 ugequiv/g
Cmax [10]: 8920 ngequiv/g
Radiolabel recovery [11]: Not sampled as not visualised in autoradiograph
Radiolabel recovery [12]: 0.07 ugequiv/g
Radiolabel recovery [13]: 0.2 ugequiv/g
Radiolabel recovery [14]: 0.28 ugequiv/g
Radiolabel recovery [15]: 0.19 ugequiv/g
Radiolabel recovery [16]: 0.37 ugequiv/g
Radiolabel recovery [17]: Not sampled as not visualised in autoradiograph
Radiolabel recovery [18]: Not detected assumed BLQ
Radiolabel recovery [19]: 0.73 ugequiv/g
Radiolabel recovery [20]: 0.81 ugequiv/g
Radiolabel recovery [21]: 0.09 ugequiv/g
Cmax [22]: 1440 ngequiv/g
Radiolabel recovery [23]: 0.23 ugequiv/g
Radiolabel recovery [24]: Not detected assumed BLQ
Radiolabel recovery [25]: 0.15 ugequiv/g
Radiolabel recovery [26]: < 0.037 ugequiv/g
